Converted amounts (≈) assume the structure as drawn.
How the values were obtained:
Type in all cases: functional
[1] = Antibacterial activity against Eberthella typhosa by two-fold serial dilution method
How it was run: (§1)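 MIC read as the lowest concentration giving complete growth inhibition. Two-fold serial dilutions were made in 96-well plates following NCCLS, giving a series down to 0.5 µg/mL (…32, 16, 8, 4, 2, 1, 0.5). Plates were inoculated and incubated at 37 °C for 24 h. A DMSO-with-inoculum control without drug was included. Growth was monitored visually and spectrophotometrically, in triplicate.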

Pichia norvegensis = assay: Antifungal activity against Candida mycoderma after 24 hrs by microbroth dilution method
Bacillus spizizenii = assay: Antibacterial activity against Bacillus subtilis ATCC 6633 by two-fold serial dilution method
How it was run: (§2)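 Standard two-fold serial dilution in 96-well microtest plates following NCCLS. Top dilutions printed as 32, 16, 8, 4, 2, 1, 0.5 ug/mL. Wells inoculated and held at 37 °C for 24 h. Growth judged visually and by spectrophotometer, in triplicate. MIC is the lowest concentration giving complete growth inhibition.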

Pseudomonas aeruginosa = assay: Antibacterial activity against Pseudomonas aeruginosa by two-fold serial dilution method; how it was run: as §2
Cyberlindnera jadinii = assay: Antifungal activity against Candida utilis after 24 hrs by microbroth dilution method; conditions: Williopsis jadinii
How it was run: (§3)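 Spore suspension prepared in sterile distilled water from one-day-old cultures on Sabouraud agar, final 1-5 x 10^3 spores/mL. Compounds were serially diluted in RPMI 1640 to give eleven dilutions. Incubation at 35 °C for 24 h. Growth read visually and spectrophotometrically, in triplicate. MIC is the lowest concentration with complete inhibition.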

Candida albicans = assay: Antifungal activity against Candida albicans ATCC 76615 after 24 hrs by microbroth dilution method; conditions: ATCC 76615, 24 h; how it was run: as §3
Staphylococcus aureus [2] = assay: Antibacterial activity against methicillin-resistant Staphylococcus aureus N315 by two-fold serial dilution method; how it was run: as §1
Shigella dysenteriae = assay: Antibacterial activity against Shigella dysenteriae by two-fold serial dilution method; how it was run: as §1
Escherichia coli = assay: Antibacterial activity against Escherichia coli DH52 by two-fold serial dilution method; how it was run: as §2
Staphylococcus aureus [3] = assay: Antibacterial activity against Staphylococcus aureus ATCC 25923 by two-fold serial dilution method; how it was run: as §2
Saccharomyces cerevisiae = assay: Antifungal activity against Saccharomyces cerevisiae after 24 hrs by microbroth dilution method; how it was run: as §3
Micrococcus luteus = assay: Antibacterial activity against Micrococcus luteus by two-fold serial dilution method; how it was run: as §2

Compound	MIC [1]	MIC (Pichia norvegensis)	MIC (Bacillus spizizenii)	MIC (Pseudomonas aeruginosa)	MIC (Cyberlindnera jadinii)	MIC (Candida albicans)	MIC (Staphylococcus aureus [2])	MIC (Shigella dysenteriae)	MIC (Escherichia coli)	MIC (Staphylococcus aureus [3])	MIC (Saccharomyces cerevisiae)	MIC (Micrococcus luteus)
CCOC(=O)c1cn(CC2CO2)c2ccc(F)cc2c1=O (racemic)	8 µg/mL (≈ 27.5 µM)	8 µg/mL (≈ 27.5 µM)	64 µg/mL (≈ 220 µM)	–	–	–	–	–	–	–	–	–
CCOC(=O)c1cn(CC(O)Cn2c([N+](=O)[O-])cnc2C)c2ccc(C)cc2c1=O (racemic)	8 µg/mL (≈ 19.3 µM)	256 µg/mL (≈ 618 µM)	8 µg/mL (≈ 19.3 µM)	8 µg/mL (≈ 19.3 µM)	256 µg/mL (≈ 618 µM)	2 µg/mL (≈ 4.83 µM)	8 µg/mL (≈ 19.3 µM)	4 µg/mL (≈ 9.65 µM)	4 µg/mL (≈ 9.65 µM)	8 µg/mL (≈ 19.3 µM)	4 µg/mL (≈ 9.65 µM)	16 µg/mL (≈ 38.6 µM)
CCOC(=O)c1cn(CC(O)Cn2c([N+](=O)[O-])cnc2C)c2c(F)cccc2c1=O (racemic)	4 µg/mL (≈ 9.56 µM)	128 µg/mL (≈ 306 µM)	16 µg/mL (≈ 38.2 µM)	16 µg/mL (≈ 38.2 µM)	512 µg/mL (≈ 1220 µM)	128 µg/mL (≈ 306 µM)	8 µg/mL (≈ 19.1 µM)	8 µg/mL (≈ 19.1 µM)	16 µg/mL (≈ 38.2 µM)	32 µg/mL (≈ 76.5 µM)	256 µg/mL (≈ 612 µM)	8 µg/mL (≈ 19.1 µM)
CCOC(=O)c1cn(CC2CO2)c2ccc(C)cc2c1=O (racemic)	2 µg/mL (≈ 6.96 µM)	8 µg/mL (≈ 27.8 µM)	64 µg/mL (≈ 223 µM)	–	–	–	–	–	–	–	–	–
CCOC(=O)c1cn(CC2CO2)c2c(F)cc(F)cc2c1=O (racemic)	2 µg/mL (≈ 6.47 µM)	16 µg/mL (≈ 51.7 µM)	32 µg/mL (≈ 103 µM)	–	512 µg/mL (≈ 1660 µM)	–	–	–	–	–	–	–
CCOC(=O)c1cn(CC(O)Cn2cnc([N+](=O)[O-])c2)c2c(Cl)cc(Cl)cc2c1=O (racemic)	16 µg/mL (≈ 35.1 µM)	64 µg/mL (≈ 141 µM)	4 µg/mL (≈ 8.79 µM)	16 µg/mL (≈ 35.1 µM)	256 µg/mL (≈ 562 µM)	64 µg/mL (≈ 141 µM)	64 µg/mL (≈ 141 µM)	8 µg/mL (≈ 17.6 µM)	16 µg/mL (≈ 35.1 µM)	32 µg/mL (≈ 70.3 µM)	32 µg/mL (≈ 70.3 µM)	8 µg/mL (≈ 17.6 µM)
CCOC(=O)c1cn(CC(O)Cn2cnc([N+](=O)[O-])c2)c2c(F)cc(F)cc2c1=O (racemic)	2 µg/mL (≈ 4.74 µM)	16 µg/mL (≈ 37.9 µM)	8 µg/mL (≈ 18.9 µM)	4 µg/mL (≈ 9.47 µM)	64 µg/mL (≈ 152 µM)	32 µg/mL (≈ 75.8 µM)	32 µg/mL (≈ 75.8 µM)	16 µg/mL (≈ 37.9 µM)	8 µg/mL (≈ 18.9 µM)	4 µg/mL (≈ 9.47 µM)	128 µg/mL (≈ 303 µM)	4 µg/mL (≈ 9.47 µM)
CCOC(=O)c1cn(CC(O)Cn2c([N+](=O)[O-])cnc2C)c2c(Cl)cc(Cl)cc2c1=O (racemic)	8 µg/mL (≈ 17 µM)	64 µg/mL (≈ 136 µM)	8 µg/mL (≈ 17 µM)	16 µg/mL (≈ 34.1 µM)	256 µg/mL (≈ 546 µM)	64 µg/mL (≈ 136 µM)	32 µg/mL (≈ 68.2 µM)	8 µg/mL (≈ 17 µM)	16 µg/mL (≈ 34.1 µM)	16 µg/mL (≈ 34.1 µM)	128 µg/mL (≈ 273 µM)	16 µg/mL (≈ 34.1 µM)
CCOC(=O)c1cn(CC(O)Cn2cnc([N+](=O)[O-])c2)c2ccc(F)cc2c1=O (racemic)	32 µg/mL (≈ 79.1 µM)	32 µg/mL (≈ 79.1 µM)	8 µg/mL (≈ 19.8 µM)	8 µg/mL (≈ 19.8 µM)	16 µg/mL (≈ 39.6 µM)	32 µg/mL (≈ 79.1 µM)	16 µg/mL (≈ 39.6 µM)	32 µg/mL (≈ 79.1 µM)	16 µg/mL (≈ 39.6 µM)	32 µg/mL (≈ 79.1 µM)	16 µg/mL (≈ 39.6 µM)	4 µg/mL (≈ 9.89 µM)
CCOC(=O)c1cn(CC(O)Cn2c([N+](=O)[O-])cnc2C)c2ccc(F)cc2c1=O (racemic)	4 µg/mL (≈ 9.56 µM)	128 µg/mL (≈ 306 µM)	8 µg/mL (≈ 19.1 µM)	16 µg/mL (≈ 38.2 µM)	128 µg/mL (≈ 306 µM)	64 µg/mL (≈ 153 µM)	4 µg/mL (≈ 9.56 µM)	8 µg/mL (≈ 19.1 µM)	8 µg/mL (≈ 19.1 µM)	16 µg/mL (≈ 38.2 µM)	32 µg/mL (≈ 76.5 µM)	8 µg/mL (≈ 19.1 µM)
CCOC(=O)c1cn(CC(O)Cn2c([N+](=O)[O-])cnc2C)c2ccc(OC)cc2c1=O (racemic)	16 µg/mL (≈ 37.2 µM)	256 µg/mL (≈ 595 µM)	8 µg/mL (≈ 18.6 µM)	64 µg/mL (≈ 149 µM)	256 µg/mL (≈ 595 µM)	8 µg/mL (≈ 18.6 µM)	8 µg/mL (≈ 18.6 µM)	32 µg/mL (≈ 74.3 µM)	8 µg/mL (≈ 18.6 µM)	16 µg/mL (≈ 37.2 µM)	2 µg/mL (≈ 4.65 µM)	256 µg/mL (≈ 595 µM)
CCOC(=O)c1cn(CC(O)Cn2cnc([N+](=O)[O-])c2)c2ccc(OC)cc2c1=O (racemic)	256 µg/mL (≈ 615 µM)	512 µg/mL (≈ 1230 µM)	64 µg/mL (≈ 154 µM)	64 µg/mL (≈ 154 µM)	8 µg/mL (≈ 19.2 µM)	16 µg/mL (≈ 38.4 µM)	4 µg/mL (≈ 9.61 µM)	32 µg/mL (≈ 76.9 µM)	2 µg/mL (≈ 4.8 µM)	4 µg/mL (≈ 9.61 µM)	4 µg/mL (≈ 9.61 µM)	512 µg/mL (≈ 1230 µM)

Reference: ChEMBL document CHEMBL3351780, “Novel hybrids of metronidazole and quinolones: synthesis, bioactive evaluation, cytotoxicity, preliminary antimicrobial mechanism and effect of metal ions on their transportation by human serum albumin” (Eur J Med Chem, 2014)
